Here are results for 37 sequences from the array DNA melting data of Ke et al. (doi:10.1101/2024.01.08.574731).

Data set [1] in a line: folding enthalpy; higher = less favourable; fluorescence melt of hairpins on a sequencing array, two-state fit. The following applies: sodium 0.088 M. The method in brief:
(§1)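 Melting temperature and folding enthalpy were derived from bootstrapped two-state fits. The fitted temperatures were raised by 9.35 °C to agree with UV melts, and four replicates were combined by inverse variance. The underlying data were Cy3 fluorescence images of library hairpins, with annealed Cy3 and quencher oligos, on a sequenced MiSeq flow cell in 50 mM Na-HEPES pH 8.0, 25 mM NaCl, taken in 2.5 °C steps up to 60 °C, normalised to pre-quench Cy3 and to control constructs.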

Data set [2] in a line: melting temperature; fluorescence melt of hairpins on a sequencing array, two-state fit, raised by 9.35 °C to match UV melts. The note with it: sodium 0.088 M. The method in brief:
as §1

For GAGAACCGAAAGGTCTC (((.(((....)))))), the folding enthalpy in data set [1] was -20.6 kcal/mol. Further, the Tm in data set [2] stood at 48.1 °C.

On to GATCATTTGGATGATC ((((((....)))))), for which the folding enthalpy in data set [1] was -36.9 kcal/mol. For the same sequence, the Tm in data set [2] was 48.5 °C.

As for GCCCTCGAAAGAGGTGGC ((((((....)))..))), the folding enthalpy in data set [1] is -17.7 kcal/mol. The Tm in data set [2] was 48.4 °C.

Regarding GACTAGGAAACTAGTC ((((((....)))))), the folding enthalpy in data set [1] is -34 kcal/mol. Further, the Tm in data set [2] came out at 50.8 °C.

On to GGCTGAGGAAACCCAGCC (((((.(....).))))), for which the folding enthalpy in data set [1] is -41.9 kcal/mol. In addition, the Tm in data set [2] was 55 °C.

For GAAGTGGCGAAAGCCTTC (((..(((....)))))), the folding enthalpy in data set [1] was -11.4 kcal/mol. The Tm in data set [2] worked out at 31.4 °C.

For the sequence GACACTGGAAACAGTGCC (.(((((....))))).), the folding enthalpy in data set [1] is -14.8 kcal/mol. For the same sequence, the Tm in data set [2] came to 43.2 °C.

GTTAGACGAAAGTCCAAC (((.(((....))).))): the folding enthalpy in data set [1] was -17.3 kcal/mol. For the same sequence, in data set [2], the Tm worked out at 38 °C.

Consider GAGCTGAAAAGCTC (((((....))))), for which the folding enthalpy in data set [1] is -27.2 kcal/mol. Moreover, the Tm in data set [2] was 57.2 °C.

Turning to CGCGGAAGCCTCCGCG ((((((....)))))), the folding enthalpy in data set [1] was -31.3 kcal/mol. For the same sequence, the Tm in data set [2] amounted to 68.6 °C.

As to GACCTAGAAATAGGTC ((((((....)))))), in data set [1], the folding enthalpy was -35.6 kcal/mol. The Tm in data set [2] turned out to be 51.3 °C.

Consider TTCCTGAAAAGGAA (((((....))))), for which the folding enthalpy in data set [1] was -15 kcal/mol. For the same sequence, the Tm in data set [2] came to 39.9 °C.

With GACCGACCGAAAGGTGTC (((..(((....)))))), the folding enthalpy in data set [1] was -15.8 kcal/mol. Further, in data set [2], the Tm is 35.9 °C.

Take GTCCCACGAAAGTGTGAC (((.(((....))).))): the folding enthalpy in data set [1] was -33 kcal/mol. For the same sequence, in data set [2], the Tm is 50.4 °C.

With GTGTCACGAAAGTGCAC (((.(((....)))))), the folding enthalpy in data set [1] is -26 kcal/mol. Further, in data set [2], the Tm was 53.5 °C.

For the sequence GTAGAAGCGAAAGCTTAC (((..(((....)))))), the folding enthalpy in data set [1] is -11.6 kcal/mol. Besides, the Tm in data set [2] stood at 30.1 °C.

GGTAGCGGAAACACTACC (((((.(....).))))): the folding enthalpy in data set [1] is -30.9 kcal/mol. Besides, the Tm in data set [2] worked out at 44.8 °C.

Regarding GATACGCGAAAGCGAATC (((.(((....))).))), the folding enthalpy in data set [1] was -21.6 kcal/mol. In addition, the Tm in data set [2] stood at 49.4 °C.

In the case of GCCAGGCGAAAGCATCGC ((.(.((....)).).)), the folding enthalpy in data set [1] was -8.22 kcal/mol. For the same sequence, the Tm in data set [2] was 36.1 °C.

Turning to GCCAAGACGAAAGTCGGC (((..(((....)))))), the folding enthalpy in data set [1] was -23.7 kcal/mol. In data set [2], the Tm amounted to 54.6 °C.

For the sequence GGGCGTGGAAACGCGTCC ((.((.(....).)).)), in data set [1], the folding enthalpy was -12.9 kcal/mol. The Tm in data set [2] turned out to be 50.7 °C.

Turning to GCGGGGCGAAAGCTCTGC ((.(.((....)).).)), the folding enthalpy in data set [1] is -21.9 kcal/mol. In addition, the Tm in data set [2] is 61.9 °C.

Regarding GGCAACGGAAACGCTGCC ((((.((....)).)))), the folding enthalpy in data set [1] was -41.8 kcal/mol. Further, the Tm in data set [2] came to 53.6 °C.

Turning to GCTCTCGAAAGAGCTAGC ((((((....)))..))), the folding enthalpy in data set [1] is -15.5 kcal/mol. In addition, the Tm in data set [2] was found to be 50.3 °C.

With GATCCAGGTTGGATC ((((((...)))))), the folding enthalpy in data set [1] is -41.9 kcal/mol. For the same sequence, the Tm in data set [2] stood at 50.7 °C.

Regarding GCGTTGACACGC ((((....)))), in data set [1], the folding enthalpy is -21.2 kcal/mol. Besides, the Tm in data set [2] was determined as 50.1 °C.

Regarding GCGAGGGCGAAAGCCCGC (((..(((....)))))), in data set [1], the folding enthalpy was -8.66 kcal/mol. In addition, the Tm in data set [2] was found to be 59.5 °C.

GAAAGCGAAAGCTCTTTC ((((((....)))..))): the folding enthalpy in data set [1] was -16.7 kcal/mol. Besides, the Tm in data set [2] came to 38.2 °C.

CGGTACGGAAACGTCCG (((.(((....)))))): the folding enthalpy in data set [1] is -20.9 kcal/mol. Also, in data set [2], the Tm is 47.7 °C.

As to GCCGCAGGAAACTGCAGC ((.((((....)))).)), the folding enthalpy in data set [1] was -19 kcal/mol. For the same sequence, the Tm in data set [2] came out at 49 °C.

Take GTCGACGGAAACGCCGAC ((((.((....)).)))): the folding enthalpy in data set [1] was -44.7 kcal/mol. Further, the Tm in data set [2] was found to be 55.3 °C.

On to GCATTTCGAAAGAACTGC (((.(((....))).))), for which the folding enthalpy in data set [1] is -32.1 kcal/mol. Further, the Tm in data set [2] was 43 °C.

Consider GATCATAAACATGATC ((((((....)))))), for which, in data set [1], the folding enthalpy was -31 kcal/mol. The Tm in data set [2] came to 43.1 °C.

With GCTAACGGAAACGTTGGC ((.((((....)))).)), in data set [1], the folding enthalpy was -36.1 kcal/mol. Moreover, the Tm in data set [2] came out at 52.6 °C.

Take GTGCGGGGAAACTCGCGC (.(((.(....).))).): in data set [1], the folding enthalpy was -24 kcal/mol. Besides, in data set [2], the Tm was 53.5 °C.

Take GGCTTTACGAAAGTAGCC (((..(((....)))))): in data set [1], the folding enthalpy is -27.7 kcal/mol. Further, the Tm in data set [2] amounted to 45.5 °C.

As to GATCCATAGTGGATC ((((((...)))))), in data set [1], the folding enthalpy is -38.1 kcal/mol. In addition, in data set [2], the Tm turned out to be 49.2 °C.
